# Source: PubChem (Broad Institute)
# PAX8 inh HTS = PAX8 transcriptional activity inhibition; AID 652154; RMG-I TPO-luciferase reporter, SteadyGlo, 24 h; inhibition, % at 12.6 µM; 360,000 tested, 1.2% active;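 active = mean replicate inhibition at least 60% with every replicate also reaching 60%; inconclusive = only one of the two criteria is met; inactive = mean below 60% and not all replicates reaching 60%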;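 also: luciferase light reporting Pax8 driven TPO promoter activity; plate controls were median of neutral control wells for no effect and mitoxantrone controls for full effect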
# Env fusion inh = HIV envelope-mediated fusion inhibition. HeLa-JRFL Env/CEM21 cell fusion, luciferase. inhibition, % at 12.3 µM. AID 651610. 360,000 tested, 1.1% active;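 active = mean replicate inhibition score of at least 50 and every replicate individually at or above 50; inconclusive = only one of the two criteria met; inactive = mean below 50 and not all replicates reaching 50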;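 also: 0% = plate neutral controls and 100% = maraviroc near 300 nM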
# CFTR F508del cor = CFTR F508del correction in bronchial cells; CFBE cells, YFP halide quenching; stimulated with forskolin plus potentiator P3; % fluorescence drop versus neutral controls; activity (quench increase), % at 7.58 µM; 350,000 tested, 0.36% active; AID 720511;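 active = mean added fluorescence quench of at least 8% versus neutral control, with both replicates also reaching 8%; inconclusive = only one of the mean or replicate conditions met; inactive = mean below 8% and not both replicates reaching 8%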;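 also: cells transiently co-express mutant CFTR-F508del with the halide-sensitive YFP; corrector assay measuring rescue of mutant channel to the surface after 24 h compound exposure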
# FN deposition inh = fibronectin deposition inhibition; AH1F fibroblasts, Alexa488-fibronectin deposition fluorescence, overnight; inhibition, % at 12.6 µM; 350,000 tested, 0.086% active;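 active = mean inhibition across replicates of 30% or more, regardless of how many single replicates reach that level; inconclusive = mean under 30% yet at least half of replicates reach 30%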;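 also: positive control wells lacked labelled fibronectin entirely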
#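 Assay system: AH1F fibroblast monolayer, labelled fibronectin deposition. Amount: 10000 cells per well. Also added: labelled fibronectin 24 nM. Compound: single-point pinned compound. Incubation: cell attachment 1 h, compound and FN exposure overnight. Detection: fluorescence after three HBSS washes, excitation 485 nm, emission 525 nm. Read-out: inhibition of fibronectin deposition signal.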
# EWS-Fli block = blocks EWS/Fli oncoprotein-driven transcription; A673 NR0B1-luciferase reporter, viability-normalised; inhibition, % at 12.6 µM; 350,000 tested, 0.67% active; AID 651661;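 active = mean inhibition of at least 50% after viability correction, with every replicate also passing that limit; inconclusive = mean reaches 50% but only one of two replicates passes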;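 also: firefly luciferase signal divided by Alamar Blue viability fluorescence both relative to DMSO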
# PGC1a acetyl inh = PGC1a acetylation modulation, inhibitor mode; U2OS PGC1a acetylation, AlphaScreen anti-acetyl-lysine; with virally co-expressed GCN5 acetyltransferase; inhibition, % at 15.6 µM; 350,000 tested, 0.17% active; AID 651687;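 active = every replicate shows inhibition of at least 40%; inconclusive = mean inhibition at least 40% but some replicate below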;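 also: 0% = neutral control wells and 100% = positive control wells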
# * hit, by the source's call; i = inactive; ? = inconclusive; · = not tested or not shown; [ ] = dose if it differs, or a comment. Rows were chosen to be rich in hits. Some 2.3% of all compounds tested hit in one or more screens of this group.
SMILES,PAX8 inh HTS,Env fusion inh,CFTR F508del cor,FN deposition inh,EWS-Fli block,PGC1a acetyl inh
COc1cccc(NC(=O)C(NCCc2ccc(S(N)(=O)=O)cc2)c2ccccc2)c1 (stereo unspecified),74.4*,4.9,4.0,-7.8,11.1,-10.8
COc1ccccc1C1CC(=O)Nc2cc3c(cc21)OCCO3 (stereo unspecified),·,·,10.6*,·,40.1,-11.5
Cc1ccc(S(=O)(=O)NCC[C@@H]2CC[C@@H](NC(=O)c3cccc(F)c3)[C@H](CO)O2)cc1,-6.6,-17.2[16.7 µM],-4.2,·,0.2,-3.9
CCOC(=O)C(CC)(CC)C(=O)/C=C/c1ccc(Br)cc1,·,·,·,·,·,56.7*
CC(=O)N1CCc2cc(S(=O)(=O)N3c4ccccc4CC3C)ccc21 (stereo unspecified),·,·,10.3*,·,48.0,14.1
COc1ccc(C(=O)CSC2=C(C#N)C3(CCCCC3)C(C#N)=C(N)N2)cc1,·,76.3*,·,15.6,·,0.7
COc1ccccc1CC(=O)OC(C)C(=O)Nc1ccc(S(=O)(=O)N2CCCCC2)cc1 (stereo unspecified),7.1,-7.6,-1.6,45.7*,1.9,-9.8
C(=N\Nc1nncc2ccccc12)/c1ccccn1,-62.0,84.2*,-3.2,5.9,41.1,0.8
Cc1cc2ncn(S(=O)(=O)N3CCOCC3)c2cc1C,·,·,·,·,·,-1.9
O=C(c1ccc2ccccc2c1)N1CCN(Cc2ccccc2)CC1,-36.1,3.2,10.6*,4.1,-71.3,-0.3
Cc1nc(Nc2nc(CSc3ccc(Cl)cc3)cc(=O)[nH]2)nc2ccccc12,-7.3,-77.4,·,0.9,·,·
COc1ccc(CN(C)C[C@H]2OCCCC[C@H](C)Oc3ccc(NS(=O)(=O)c4ccc(F)cc4)cc3C(=O)N([C@@H](C)CO)C[C@H]2C)cc1,2.5,-10.6[16.7 µM],0.7,4.0,-2.4,-1.7
Cc1ccc(S(=O)(=O)N(C)C[C@@H]2OCCCC[C@H](C)Oc3ccc(NC(=O)Nc4cccc5ccccc45)cc3C(=O)N([C@@H](C)CO)C[C@H]2C)cc1,-9.0,-7.7[16.7 µM],-1.5,-9.9,-5.8,-14.1
O=C(CCNC(=O)c1ccco1)Nc1nc(-c2ccccc2)cs1,-100.0,?,8.8*,1.0,-17.9,-2.1
COc1ccc(/C=N\NC(=O)c2ccccc2OC)cc1COc1ccccc1C,7.2,15.7,1.0,·,·,·
C[C@H](CO)N1C[C@H](C)[C@@H](CN(C)C(=O)C2CCC2)Oc2cc(C#Cc3ccncc3)ccc2S1(=O)=O,·,-60.3[16.7 µM],-2.1,-15.1,4.1,-20.1
COc1ccc(CN2C(=O)C(C)Nc3ncnc(N4CCOCC4)c32)cc1 (stereo unspecified),69.2*,-104.9,-2.6,-2.4,15.7,·
O=C(C[C@@H]1C=C[C@H](NS(=O)(=O)c2ccc(F)cc2)[C@@H](CO)O1)N1CCC(Cc2ccccc2)CC1,1.6,7.8[16.7 µM],2.4,0.3,8.7,-6.0
O=C1OCC2=C1C(c1ccc(F)cc1)c1cc3c(cc1N2)OCCO3 (stereo unspecified),85.3*,-66.7,2.3,4.6,46.0,19.3
C[C@@H]1CN([C@@H](C)CO)S(=O)(=O)c2ccc(/C=C/c3ccccc3)cc2O[C@H]1CN(C)C(=O)NC1CCCCC1,-4.0,·,1.0,·,6.6,-0.8
N#CC1C(=O)c2ccccc2C1c1ccccc1 (stereo unspecified),32.2,-396.2,3.7,37.9*,33.7,·
CCCCc1c(-c2ccccc2OC)ncn1C(C)c1ccccc1 (stereo unspecified),9.7,76.3*,2.3,12.0,16.4,·
CN(C)c1ccc(CNC(=O)C2(C)Cc3c(-c4ccc5c(c4)OCO5)ccnc3O2)cc1 (stereo unspecified),26.4,-21.0,1.3,5.6,58.7*,·
CCOC(=O)c1oc2ccc(S(=O)(=O)n3nc(-c4ccccc4)cc3N)cc2c1C,20.9,25.7,8.2*,3.8,15.8,-73.9
C[C@H](CO)N1C[C@H](C)[C@@H](CN(C)Cc2cncnc2)Oc2ncc(C#Cc3ccccn3)cc2C1=O,·,-1.4[16.7 µM],-0.6,·,-2.3,-7.4
SMILES,PAX8 inh HTS,Env fusion inh,CFTR F508del cor,FN deposition inh,EWS-Fli block,PGC1a acetyl inh
CC(=O)NCCNC(=O)C1(C)Cc2c(-c3ccccc3)ccnc2O1 (stereo unspecified),2.1,2.2,1.7,12.8,-2.0,·
COc1ccc(C[C@H](N)C(=O)N[C@H]2[C@@H](O)[C@H](n3cnc4c(N(C)C)ncnc43)O[C@@H]2CO)cc1,117.1*,31.3,-3.2,24.8,5.6,36.9
Cc1ccc(S(=O)(=O)N(C)C[C@@H]2OCCCC[C@H](C)Oc3ccc(NS(=O)(=O)c4ccc(Cl)cc4)cc3C(=O)N([C@H](C)CO)C[C@@H]2C)cc1,73.9*,-26.8[16.7 µM],0.0,-12.6,19.1,-9.0
O=C(C[C@@H]1C[C@@H]2c3cc(NC(=O)Cc4ccncc4)ccc3O[C@@H]2[C@H](CO)O1)NCc1cccnc1,-26.2,-6.1[16.7 µM],2.2,-5.4,-1.1,-8.7
C[C@H](CO)N1C[C@H](C)[C@@H](CN(C)Cc2ccc(-c3ccccc3)cc2)Oc2ccc(NS(=O)(=O)c3ccc(F)cc3)cc2CC1=O,75.6*,-36.8[16.7 µM],3.7,·,11.8,1.9
C[C@H]1CN([C@@H](C)CO)S(=O)(=O)c2ccc(C#Cc3ccccc3)cc2O[C@H]1CN(C)C(=O)Nc1ccc2c(c1)OCO2,55.2,-21.6[16.7 µM],-0.9,-1.4,10.2,-8.2
C[C@H](CO)N1C[C@H](C)[C@@H](CN(C)Cc2ccc(Cl)c(Cl)c2)Oc2ccc(NC(=O)Nc3ccc(F)cc3)cc2CC1=O,83.9*,13.4[16.7 µM],3.0,-16.5,63.0*,10.1
O=S(=O)(NCC(Nc1ccccc1)c1ccccc1)c1ccc(Cl)cc1 (stereo unspecified),9.8,98.4*,·,-7.3,·,-22.4
Cc1ccc(S(=O)(=O)N(C)C[C@@H]2OCCCC[C@@H](C)Oc3ccc(NS(=O)(=O)c4ccc(Cl)cc4)cc3C(=O)N([C@H](C)CO)C[C@H]2C)cc1,77.4*,-10.6[16.7 µM],2.2,6.2,-4.1,-15.4
COc1cc(C(CCN2CCCC(C)C2)c2c(OC)cc(OC)c3c(-c4ccccc4)cc(=O)oc23)cc(OC)c1OC (stereo unspecified),·,·,·,·,·,-28.5
Cc1ccc(S(=O)(=O)N(C)C[C@@H]2Oc3ccc(NC(=O)Cn4cnnn4)cc3CC(=O)N([C@H](C)CO)C[C@@H]2C)cc1,-6.1,88.7*[16.7 µM],-1.0,·,-11.9,-5.4
CN(C)CCCNC(=O)C[C@H]1C[C@H](C(=O)N2CCCCC2)[C@@]2(CCc3ccccc3)c3[nH]c4ccc(Cl)cc4c3CCN2C1=O,-5.4,-17.8,2.1,-2.2,62.9*,5.1
O=C(C1CCOCC1)N1CC2(C1)[C@@H](c1ccccc1)[C@@H](CO)N2CCC(F)(F)F,1.9,·,-4.6,·,2.2,11.5
CCCCOCCCNC(=O)C[C@H]1C[C@@]2(C(=O)OC)C(=C[C@H](C(C)(C)C)O[C@@H]2C)N(CCC2=CCCCC2)C1=O,27.0,65.6*,0.7,-6.1,23.4,·
CCCNC(=O)C[C@@H]1C[C@H]2c3cc(NC(=O)Cc4ccncc4)ccc3O[C@H]2[C@H](CO)O1,-1.4,97.9*[16.7 µM],-4.4,-9.6,5.5,-2.2
CC(=O)c1ccc(NC(=O)c2ccc([N+](=O)[O-])o2)cc1,24.7,-70.7,5.9,8.3,2.9,-101.5
C[C@@]12C(C[C@H](O)[C@@]34C[C@@H](CCC13)[C@@H](CO)C4=O)[C@](C)(C(=O)O)CC[C@@H]2O (stereo partly specified),17.0,-18.8,0.1,-1.7,13.5,-7.1
Cc1nnc(N2C(=O)c3cccc4c([N+](=O)[O-])ccc(c34)C2=O)s1,18.0,-90.2,?,-9.0,68.2*,-25.4
c1ccc2c(-c3csc(-c4ccncc4)n3)c[nH]c2c1,-22.2,-144.5,-9.0,32.8*,-33.2,-3.1
